Results from different studies.
pIC50: −log10 of the molar value.
Effect on: cell growth or viability

SMILES | cell line | method | concentration | time | measurement | result
O=C1CCP(=S)(c2ccccc2)CC1 | SW-620 | MTT |  | 72 h | pIC50 | 5.20
CC[C@H](C)[C@H](NC(=O)[C@H](CCCCN)NC(=O)[C@H](CCCCN)NC(=O)[C@H](CC(C)C)NC(=O)[C@H](CCCCN)NC(=O)[C@H](CCCCN)NC(=O)[C@H](Cc1ccccc1)NC(=O)[C@H](Cc1ccccc1)NC(=O)[C@H](CCCNC(=N)N)NC(=O)[C@H](CCCNC(=N)N)NC(=O)[C@@H](NC(=O)[C@H](CCCCN)NC(=O)[C@H](CCCNC(=N)N)NC(=O)[C@@H](NC(=O)[C@@H](N)Cc1ccc(O)cc1)[C@@H](C)CC)[C@@H](C)CC)C(=O)N[C@@H](CC(C)C)C(=O)N[C@@H](CCCCN)C(=O)N[C@@H](CCCCN)C(N)=O | SAOS-2 | resazurin |  |  | pIC50 | < 4.70
O=C(Nc1ccc(Cl)cc1)Nc1cccc(-c2cn(Cc3ccc(Br)cc3)nn2)c1 | MCF7 | CCK-8 | 50 µM | 72 h | viability | 86.8%
CC(C)C[C@@H](NC(=O)[C@H](C)NC(=O)CNC(=O)[C@@H](NC=O)C(C)C)C(=O)N[C@@H](C)C(=O)N[C@@H](C(=O)N[C@H](C(=O)N[C@@H](C(=O)N[C@@H](Cc1c[nH]c2ccccc12)C(=O)N[C@H](CC(C)C)C(=O)N[C@@H](Cc1ccc2[nH]ccc2c1)C(=O)N[C@H](CC(C)C)C(=O)N[C@@H](Cc1c[nH]c2ccccc12)C(=O)N[C@@H](C(=O)N[C@@H](Cc1c[nH]c2ccccc12)C(=O)NCCO)C(C)C)[C@H](C)O)C(C)C)C(C)C | MCF7 | SRB |  | 48 h | GI50 | 0.878 µM
O=C1CCP(c2ccccc2)CC1 | SW-620 | MTT |  | 72 h | pIC50 | 4.13
CC(C)C[C@@H](NC(=O)[C@H](C)NC(=O)CNC(=O)[C@@H](NC=O)C(C)C)C(=O)N[C@@H](C)C(=O)N[C@@H](C(=O)N[C@H](C(=O)N[C@@H](C(=O)N[C@@H](Cc1c[nH]c2ccccc12)C(=O)N[C@H](CC(C)C)C(=O)N[C@@H](Cc1cccc2[nH]ccc12)C(=O)N[C@H](CC(C)C)C(=O)N[C@@H](Cc1c[nH]c2ccccc12)C(=O)N[C@H](CC(C)C)C(=O)N[C@@H](Cc1c[nH]c2ccccc12)C(=O)NCCO)C(C)C)C(C)C)C(C)C | MCF7 | SRB |  | 48 h | GI50 | 0.0684 µM
O=C(NCc1ccc(O)cc1)c1cn(Cc2ccc(F)cc2)c2ccc(Oc3ccccc3)cc2c1=O | MCF7 | MTT |  | 24 h | pIC50 | < 3.30
CC(C)C[C@@H](NC(=O)[C@H](C)NC(=O)CNC(=O)[C@@H](NC=O)C(C)C)C(=O)N[C@@H](C)C(=O)N[C@@H](C(=O)N[C@H](C(=O)N[C@@H](C(=O)N[C@@H](Cc1c[nH]c2ccccc12)C(=O)N[C@H](CC(C)C)C(=O)N[C@@H](Cc1cccc2cc[nH]c12)C(=O)N[C@H](CC(C)C)C(=O)N[C@@H](Cc1c[nH]c2ccccc12)C(=O)N[C@H](CC(C)C)C(=O)N[C@@H](Cc1c[nH]c2ccccc12)C(=O)NCCO)C(C)C)C(C)C)C(C)C | MCF7 | SRB |  | 48 h | GI50 | 0.0365 µM
N.N.[Cl][Pt][Cl] | MCF7 | MTT |  | 48 h | pIC50 | 5.00
O=C(NCc1ccccc1)c1cn(Cc2ccc(C(F)(F)F)cc2)c2ccc(Oc3ccccc3)cc2c1=O | MCF7 | MTT |  | 24 h | pIC50 | 5.03
